This data set concerns bEnd.3 cells. In words: In vitro cellular uptake in bEnd.3 cells. Format: in vitro ADME. As to conditions: for cellular uptake observed by confocal imaging: 10 µM FITC-labelled peptide or free FITC, confocal microscopy. The gist of the method: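 bEnd.3 cells were seeded at 5 × 10^4/cm2 for 24 h, untreated or pretreated with poly-lysine (4 kDa, 20 µM, 1 h). They were exposed to 10 µM FITC-peptide or free FITC for 10 min, 30 min or 2 h, washed with cold PBS and fixed in 4 % PFA. Staining was DiD (10 µM, 30 min) or Hoechst, followed by confocal imaging. Flow cytometry was run on trypsinised cells (Ex 488/Em 525 nm). Mean ± SD, n = 3.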

[1] abbreviates: 10 µM FITC-labelled peptide, 2 h, flow cytometry, n = 3.

The record followed here is publication PMC11382307 (Asian Journal of Pharmaceutical Sciences, 2024).

Regarding `O=C1OC2(c3ccc(O)cc3Oc3cc(O)ccc32)c2ccc(N=C=S)cc21` [free FITC, reference compound], the “cellular uptake observed by confocal imaging” value (2 h) is “weak cellular uptake”.

With “MAPRGFSCLLLLTGEIDLPVKRRAGGR(d)-Dmt-KF-NH2 [HNRS]”, the “cellular uptake observed by confocal imaging” value (2 h) is given as “weak cellular uptake”. For the same compound, the “adsorption to cell membrane” value (10 µM FITC-labelled peptide, 10 min, confocal) is on record as “adsorbed on the plasma membrane”. Further, under setting [1], the “cellular uptake relative to HNSS” value is reported as 13.9% and the “fluorescence intensity of cellular uptake relative to HNG” value is given as 1.5 fold.
